These results are taken from ChEMBL document CHEMBL3792341, “Substituted quinazolinones as kinase inhibitors endowed with anti-fibrotic properties” (Eur J Med Chem, 2016).

Each structure is given as a SMILES string. The source made the active and inactive calls. The calls are words filed in the database; no cut-off is given here.

Data set [1] has as its target Vascular endothelial growth factor receptor 2 (Homo sapiens) (UniProt P35968). In words: Inhibition of human KDR using […] as substrate at 1 uM measured after 20 mins at 30 degC by liquid scintillation counting method in presence of [gamma-32P]-ATP.
Data set [2] concerns the target Fibroblast growth factor receptor 1 (Homo sapiens) (UniProt P11362). In words: Inhibition of human FGFR1 using myelin basic protein as substrate at 1 uM measured after 20 mins at 30 degC by liquid scintillation counting method in presence of [gamma-32P]-ATP.
Data set [3] deals with Tyrosine-protein kinase ABL1 (Homo sapiens) (UniProt P00519). In words: Inhibition of human Abl1 using myelin basic protein as substrate at 1 uM measured after 20 mins at 30 degC by liquid scintillation counting method in presence of [gamma-32P]-ATP.
Tyrosine-protein kinase ABL1 (Homo sapiens), sequence (P00519 whole entry): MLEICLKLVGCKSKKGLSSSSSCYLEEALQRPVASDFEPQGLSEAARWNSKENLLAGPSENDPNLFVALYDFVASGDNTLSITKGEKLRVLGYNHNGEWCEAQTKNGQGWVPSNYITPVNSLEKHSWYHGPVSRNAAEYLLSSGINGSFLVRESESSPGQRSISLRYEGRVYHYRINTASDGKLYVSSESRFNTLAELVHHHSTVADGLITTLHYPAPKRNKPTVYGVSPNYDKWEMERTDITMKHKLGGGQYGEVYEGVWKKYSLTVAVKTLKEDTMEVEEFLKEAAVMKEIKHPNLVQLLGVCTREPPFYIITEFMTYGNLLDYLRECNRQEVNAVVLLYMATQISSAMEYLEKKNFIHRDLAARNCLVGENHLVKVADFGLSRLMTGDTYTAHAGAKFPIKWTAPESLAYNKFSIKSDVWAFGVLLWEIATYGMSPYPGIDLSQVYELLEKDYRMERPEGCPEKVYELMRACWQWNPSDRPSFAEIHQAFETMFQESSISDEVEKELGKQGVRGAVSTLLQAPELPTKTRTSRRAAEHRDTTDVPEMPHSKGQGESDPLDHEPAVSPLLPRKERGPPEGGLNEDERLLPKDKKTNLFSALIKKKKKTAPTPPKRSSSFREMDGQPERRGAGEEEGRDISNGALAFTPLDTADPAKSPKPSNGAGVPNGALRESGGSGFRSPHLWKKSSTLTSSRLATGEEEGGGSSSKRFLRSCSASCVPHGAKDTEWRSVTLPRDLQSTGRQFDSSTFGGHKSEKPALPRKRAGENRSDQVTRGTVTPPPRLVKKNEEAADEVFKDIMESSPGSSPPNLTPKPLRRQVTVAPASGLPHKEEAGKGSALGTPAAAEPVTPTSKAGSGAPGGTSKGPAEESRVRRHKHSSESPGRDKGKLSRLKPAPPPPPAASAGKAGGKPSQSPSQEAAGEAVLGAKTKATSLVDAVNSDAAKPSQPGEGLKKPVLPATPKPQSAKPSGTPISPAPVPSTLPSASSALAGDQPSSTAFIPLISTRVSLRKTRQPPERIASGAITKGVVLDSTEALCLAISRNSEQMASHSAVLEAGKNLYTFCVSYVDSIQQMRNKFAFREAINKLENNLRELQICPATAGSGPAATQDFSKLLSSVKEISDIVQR
Data set [4] addresses Proto-oncogene tyrosine-protein kinase Src (Homo sapiens) (UniProt P12931). In words: Inhibition of human Src using myelin basic protein as substrate at 1 uM measured after 20 mins at 30 degC by liquid scintillation counting method in presence of [gamma-32P]-ATP.
Data set [5] deals with Platelet-derived growth factor receptor beta (Homo sapiens) (UniProt P09619). In words: Inhibition of human PDGFR-beta at 1 uM measured after 20 mins at 30 degC by liquid scintillation counting method in presence of [gamma-32P]-ATP.
Platelet-derived growth factor receptor beta (Homo sapiens), sequence (P09619 whole entry): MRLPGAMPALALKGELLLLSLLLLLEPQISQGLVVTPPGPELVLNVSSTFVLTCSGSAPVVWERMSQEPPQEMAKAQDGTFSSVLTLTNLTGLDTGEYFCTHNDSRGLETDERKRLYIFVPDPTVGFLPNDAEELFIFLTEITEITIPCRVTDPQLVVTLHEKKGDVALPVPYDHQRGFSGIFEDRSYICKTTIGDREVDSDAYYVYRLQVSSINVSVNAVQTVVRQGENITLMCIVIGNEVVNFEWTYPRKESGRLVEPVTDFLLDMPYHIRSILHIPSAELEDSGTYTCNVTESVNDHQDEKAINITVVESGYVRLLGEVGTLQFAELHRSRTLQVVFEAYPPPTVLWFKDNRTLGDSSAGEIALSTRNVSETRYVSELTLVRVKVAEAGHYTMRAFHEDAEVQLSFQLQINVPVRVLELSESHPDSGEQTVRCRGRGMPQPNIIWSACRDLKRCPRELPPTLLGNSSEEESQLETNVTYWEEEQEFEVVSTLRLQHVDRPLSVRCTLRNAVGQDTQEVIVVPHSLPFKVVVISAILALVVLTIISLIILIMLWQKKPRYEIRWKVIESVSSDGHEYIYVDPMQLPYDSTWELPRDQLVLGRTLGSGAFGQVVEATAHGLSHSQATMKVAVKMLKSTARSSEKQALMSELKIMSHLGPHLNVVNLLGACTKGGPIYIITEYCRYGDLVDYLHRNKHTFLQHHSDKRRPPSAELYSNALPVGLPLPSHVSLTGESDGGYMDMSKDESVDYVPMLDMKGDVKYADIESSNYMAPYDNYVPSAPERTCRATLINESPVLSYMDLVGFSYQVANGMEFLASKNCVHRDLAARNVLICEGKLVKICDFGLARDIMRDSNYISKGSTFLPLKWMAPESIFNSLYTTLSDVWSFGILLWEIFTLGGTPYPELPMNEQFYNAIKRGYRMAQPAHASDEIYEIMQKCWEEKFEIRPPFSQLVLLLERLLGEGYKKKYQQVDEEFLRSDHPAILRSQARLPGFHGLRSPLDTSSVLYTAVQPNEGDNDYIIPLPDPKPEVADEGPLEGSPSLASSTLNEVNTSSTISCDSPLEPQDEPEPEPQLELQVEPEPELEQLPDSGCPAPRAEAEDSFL
In data set [6] the target is Serine/threonine-protein kinase mTOR (Homo sapiens) (UniProt P42345). In words: Inhibition of human mTOR using PHAS-1 as substrate at 1 uM measured after 20 mins at 30 degC by liquid scintillation counting method in presence of [gamma-32P]-ATP.
For data set [7], the species on record is Homo sapiens. In words: Inhibition of human PI3K using phosphatidylinositol 4,5-diphosphate as substrate at 1 uM measured after 20 mins at 30 degC by liquid scintillation counting method in presence of [gamma-32P]-ATP.
The nature of data set [8]: Reduction of COL1A1 mRNA expression in healthy human HSC cells at 1 uM by RT-PCR analysis. It is filed as functional, cell-based. In outline: (§1)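 HSCs or ISEMFs were treated with compound for 24 h. Total RNA was extracted and DNase I-treated, then used for quantitative PCR of the target transcript. Values were normalized to 18S rRNA and relative change was calculated by the ΔΔCT method. Triplicate per isolated cell batch.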

The nature of data set [9]: Reduction of COL1A1 mRNA expression in crohn's disease patient isolated ISEMF at 1 uM by RT-PCR analysis. Type of data set: functional. The settings on record: Homo sapiens. In outline: as §1
A short description of data set [10]: Reduction of COL1A1 mRNA expression in healthy human ISEMF at 1 uM by RT-PCR analysis. It is filed as functional. In outline:
as §1

Data set [11] is described as follows: Reduction of FN1 mRNA expression in human HSC cells at 1 uM by RT-PCR analysis. It is filed as functional, cell-based. An outline of the steps:
as §1

A short description of data set [12]: Reduction of FN1 mRNA expression in healthy human ISEMF at 1 uM by RT-PCR analysis. It is filed as functional. An outline of the steps: as §1
Data set [13] in a line: Reduction of FN1 mRNA expression in crohn's disease patient isolated ISEMF at 1 uM by RT-PCR analysis. The settings on record: Homo sapiens. It is filed as functional. An outline of the steps:
as §1

A short description of data set [14]: Reduction of TIMP1 mRNA expression in human HSC cells at 1 uM by RT-PCR analysis. It is filed as functional, cell-based. An outline of the steps:
as §1

The nature of data set [15]: Reduction of TIMP1 mRNA expression in healthy human ISEMF at 1 uM by RT-PCR analysis. Type of data set: functional. An outline of the steps: as §1
Data set [16] can be described thus: Reduction of TIMP1 mRNA expression in crohn's disease patient isolated ISEMF at 1 uM by RT-PCR analysis. Type of data set: functional. The settings on record: Homo sapiens. An outline of the steps:
as §1

In data set [17] the test system is HSC. In words: Antiproliferative activity against VEGF induced human HSC cells at 1 uM after 72 hrs by carboxyfluorescein diacetate succinimidyl ester dye-based FACS flow cytometric method. Type of data set: functional, cell-based. In outline: (§2)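 Primary human HSCs (from collagenase/pronase digests of non-pathological liver, Percoll gradient) or ISEMFs (from collagenase-digested gut biopsies, CD90-checked) were CFSE-loaded for 10 min at 37 °C in PBS with 0.1% BSA. Loading was quenched with 5 volumes of ice-cold medium. After 16 h, cells were washed and given compound plus 1 ng/ml VEGF for 72 h. Read-out was dye partitioning by flow cytometry, as % CFSE-positive cells. Duplicate per cell batch; mean ± SE.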
For orientation: Flow cytometry measures light scatter and fluorescence of single cells or particles in a stream.

Data set [18] is filed under the species Homo sapiens. In words: Antiproliferative activity against VEGF induced healthy human ISEMF at 1 uM after 72 hrs by carboxyfluorescein diacetate succinimidyl ester dye-based FACS flow cytometric method. Type of data set: functional. An outline of the steps: as §2
For data set [19], the species on record is Homo sapiens. In words: Antiproliferative activity against VEGF induced crohn's disease patient isolated ISEMF at 1 uM after 72 hrs by carboxyfluorescein diacetate succinimidyl ester dye-based FACS flow cytometric method. It is filed as functional. An outline of the steps: as §2
A short description of data set [20]: Cytotoxicity against human HSC cells assessed as cell viability at 1 uM after 72 hrs by MTT assay. Type of data set: cell-based. An outline of the steps: (§3)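 MTT viability in primary human HSCs or ISEMFs seeded at 2 × 10³ cells/well. Cells were exposed to compound for 72 h, then to MTT 0.50 mg/ml for 4 h. Viability is expressed as % of the respective untreated cells. Triplicate per isolated cell batch.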
In general terms: Tetrazolium assays rely on reduction of a dye to a coloured formazan, in cell work by metabolically active cells.

A short description of data set [21]: Cytotoxicity against healthy human ISEMF assessed as cell viability at 1 uM after 72 hrs by MTT assay. In outline:
as §3

Data set [22] can be described thus: Cytotoxicity against crohn's disease patient isolated ISEMF assessed as cell viability at 1 uM after 72 hrs by MTT assay. The settings on record: human. In outline:
as §3

Data set [23] deals with T1, MAP kinase p38 (Homo sapiens) (UniProt O15264+Q15759+Q16539+P53778). In words: Inhibition of p38 MAPK phosphorylation in human HSC cells at 1 uM after 4 hrs by western blotting analysis. It is filed as cell-based. An outline of the steps: (§4)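 Primary human cells were treated with compound for 4 h. Lysates were made in RIPA buffer with phosphatase and protease inhibitors and cleared by centrifugation. Proteins were run on 10% SDS-PAGE and blotted to nitrocellulose. Blots were probed for phospho-p38 MAPK with an HRP secondary and ECL detection, then reprobed for total p38 MAPK as loading control. Duplicate experiments.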
In general terms: In western blotting, separated proteins are transferred to a membrane and probed.

Data set [24] deals with T1, MAP kinase p38 (Homo sapiens). In words: Inhibition of p38 MAPK phosphorylation in crohn's disease patient isolated ISEMF at 1 uM after 4 hrs by western blotting analysis. In outline:
as §4

Fibroblast growth factor receptor 1 (Homo sapiens), sequence (P11362 22-822 limits assumed): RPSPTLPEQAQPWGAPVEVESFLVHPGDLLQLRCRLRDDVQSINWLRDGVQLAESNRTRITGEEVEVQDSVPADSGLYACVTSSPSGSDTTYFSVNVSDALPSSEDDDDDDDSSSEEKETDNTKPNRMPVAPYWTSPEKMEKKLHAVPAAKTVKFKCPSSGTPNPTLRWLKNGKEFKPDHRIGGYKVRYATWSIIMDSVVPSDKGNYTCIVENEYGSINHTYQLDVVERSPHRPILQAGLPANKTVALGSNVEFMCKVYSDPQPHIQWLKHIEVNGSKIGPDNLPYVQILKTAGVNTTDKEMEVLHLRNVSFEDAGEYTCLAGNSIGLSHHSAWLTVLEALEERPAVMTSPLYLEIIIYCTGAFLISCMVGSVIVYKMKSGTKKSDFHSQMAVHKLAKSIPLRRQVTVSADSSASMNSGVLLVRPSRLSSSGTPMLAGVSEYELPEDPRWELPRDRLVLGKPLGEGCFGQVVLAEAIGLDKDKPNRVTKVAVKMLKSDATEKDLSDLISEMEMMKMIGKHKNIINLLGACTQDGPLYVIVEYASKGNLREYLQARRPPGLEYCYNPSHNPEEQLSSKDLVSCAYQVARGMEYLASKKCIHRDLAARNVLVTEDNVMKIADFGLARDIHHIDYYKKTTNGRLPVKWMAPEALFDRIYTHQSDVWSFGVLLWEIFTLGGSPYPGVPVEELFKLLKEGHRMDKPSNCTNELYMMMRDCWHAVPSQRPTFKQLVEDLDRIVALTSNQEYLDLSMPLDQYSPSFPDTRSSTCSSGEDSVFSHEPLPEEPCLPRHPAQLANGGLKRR
Proto-oncogene tyrosine-protein kinase Src (Homo sapiens), sequence (P12931 2-536 limits assumed): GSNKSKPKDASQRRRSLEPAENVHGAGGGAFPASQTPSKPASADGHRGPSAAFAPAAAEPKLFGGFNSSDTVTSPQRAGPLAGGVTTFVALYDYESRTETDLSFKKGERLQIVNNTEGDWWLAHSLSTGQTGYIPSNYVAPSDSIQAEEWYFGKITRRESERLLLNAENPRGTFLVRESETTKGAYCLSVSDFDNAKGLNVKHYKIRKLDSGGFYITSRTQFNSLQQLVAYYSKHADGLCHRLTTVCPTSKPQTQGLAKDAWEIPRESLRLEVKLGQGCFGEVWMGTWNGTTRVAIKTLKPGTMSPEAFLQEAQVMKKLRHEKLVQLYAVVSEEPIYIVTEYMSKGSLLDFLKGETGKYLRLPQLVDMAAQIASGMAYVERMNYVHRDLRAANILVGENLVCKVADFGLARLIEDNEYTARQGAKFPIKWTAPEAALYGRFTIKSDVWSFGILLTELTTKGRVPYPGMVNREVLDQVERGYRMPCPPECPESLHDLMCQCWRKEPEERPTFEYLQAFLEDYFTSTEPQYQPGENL
Vascular endothelial growth factor receptor 2 (Homo sapiens), sequence (P35968 whole entry): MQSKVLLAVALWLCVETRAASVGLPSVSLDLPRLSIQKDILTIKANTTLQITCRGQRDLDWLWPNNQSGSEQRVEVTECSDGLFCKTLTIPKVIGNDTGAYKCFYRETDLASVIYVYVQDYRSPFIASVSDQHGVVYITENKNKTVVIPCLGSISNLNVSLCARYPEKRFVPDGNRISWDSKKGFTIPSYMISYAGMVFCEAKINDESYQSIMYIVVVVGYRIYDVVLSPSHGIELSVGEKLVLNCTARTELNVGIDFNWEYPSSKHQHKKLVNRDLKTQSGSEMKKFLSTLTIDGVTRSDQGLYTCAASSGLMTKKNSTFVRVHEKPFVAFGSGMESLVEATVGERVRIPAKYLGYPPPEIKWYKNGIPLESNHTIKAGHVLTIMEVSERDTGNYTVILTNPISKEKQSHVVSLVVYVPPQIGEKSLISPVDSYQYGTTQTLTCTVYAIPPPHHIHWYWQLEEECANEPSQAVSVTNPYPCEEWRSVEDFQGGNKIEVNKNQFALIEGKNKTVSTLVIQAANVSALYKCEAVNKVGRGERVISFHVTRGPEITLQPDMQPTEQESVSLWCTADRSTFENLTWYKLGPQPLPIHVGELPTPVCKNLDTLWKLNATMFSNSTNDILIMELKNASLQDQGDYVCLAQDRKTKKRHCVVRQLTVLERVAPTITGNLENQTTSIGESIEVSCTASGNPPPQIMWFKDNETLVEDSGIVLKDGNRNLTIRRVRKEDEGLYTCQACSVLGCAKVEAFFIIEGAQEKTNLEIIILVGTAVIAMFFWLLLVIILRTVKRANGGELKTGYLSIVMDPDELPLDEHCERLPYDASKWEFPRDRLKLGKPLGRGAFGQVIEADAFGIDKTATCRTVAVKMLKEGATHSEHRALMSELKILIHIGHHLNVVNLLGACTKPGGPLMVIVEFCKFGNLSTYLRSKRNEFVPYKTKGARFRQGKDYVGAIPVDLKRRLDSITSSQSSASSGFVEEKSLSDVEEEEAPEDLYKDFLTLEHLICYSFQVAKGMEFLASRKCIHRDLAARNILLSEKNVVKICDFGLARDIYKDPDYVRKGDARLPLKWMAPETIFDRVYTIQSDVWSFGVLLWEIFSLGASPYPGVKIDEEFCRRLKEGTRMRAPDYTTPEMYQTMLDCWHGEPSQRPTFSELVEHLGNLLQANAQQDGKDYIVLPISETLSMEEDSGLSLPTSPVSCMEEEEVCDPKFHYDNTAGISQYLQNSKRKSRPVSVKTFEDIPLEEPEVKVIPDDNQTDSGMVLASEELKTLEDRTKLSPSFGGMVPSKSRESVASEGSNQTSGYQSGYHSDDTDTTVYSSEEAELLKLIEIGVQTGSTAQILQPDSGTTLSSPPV

Regarding `O=c1c2cc3c(cc2ncn1Cc1ccc(Br)cc1)OCO3`, the inhibition (commonly the percentage by which the read-out fell short of the control) in data set [1] came to 27%; in data set [2], 1%; in data set [3], 0%; in data set [4], 0%; in data set [5] it was 45%; in data set [6] it was 17%. In [7], the inhibition is 7%. The result in data set [8], in [9], in data set [10], in data set [11], in data set [12] and in [13] was inactive. The outcome in [14], in [15] and in data set [16] was inactive. Besides, the result in [17], in data set [18] and in data set [19] was Active. Besides, the Activity entry in [20], in [21] and in data set [22] was “Non-toxic” throughout.
For the molecule `COc1cc2ncn(CC(O)c3ccc(Br)cc3)c(=O)c2cc1OC` (stereo unspecified), the inhibition in [1] was 44%; in [2] it was 8%; in data set [3] it was 0%; in data set [4] it was 0%; in data set [5], 0%; in data set [6], 33%. In data set [7], the inhibition came out at 5%. For the same molecule, the result in [8], in data set [9], in [10], in data set [17], in [18] and in data set [19] was Active. For the same molecule, the Activity entry in data set [20], in data set [21] and in data set [22] was “Non-toxic” throughout. The inhibition entry in data set [23] and in data set [24] was “Active” each time.
On to `COc1cc2ncn(Cc3cccnc3Br)c(=O)c2cc1OC`, for which the inhibition in data set [1] is 24%; in data set [2], 13%; in [3], 0%; in data set [4], 3%; in data set [5], 37%; in data set [6] it was 30%. Moreover, the inhibition in data set [7] is 25%. Further, the outcome in data set [11], in data set [13], in data set [14], in [16], in data set [17] and in data set [18] was Active. Moreover, the outcome in data set [19] was Active. In addition, the outcome in data set [12] and in [15] was inactive. In addition, the Activity entry in data set [20], in data set [21] and in data set [22] was “Non-toxic” throughout. Further, the inhibition entry in data set [23] and in data set [24] was “Active” in each case.
For the molecule `O=C(Cn1cnc2cc3c(cc2c1=O)OCCO3)c1cccc(Br)c1`, the inhibition in data set [1] turned out to be 36%; in data set [2], 18%; in data set [3] it was 0%; in [4], 0%; in data set [5] it was 4%; in data set [6], 2%. Further, the inhibition in data set [7] is 35%. The outcome in data set [8], in data set [9] and in [10] was Active. In addition, the Activity result in [20], in data set [21] and in data set [22] was “Non-toxic” in each case. Besides, the inhibition result in data set [23] and in data set [24] was “Active” throughout.
